CCR6 antagonist = blocks CCL20-driven beta-arrestin recruitment at human CCR6; CHO-K1 CCR6 PathHunter beta-arrestin, luminescence, CCL20-stimulated; inhibition, % at 20 µM; 0.49% of 340,000 active;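 active = compounds whose inhibition of the agonist-driven luminescence signal at 20 µM reaches about 50%, limit read from the data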;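 also: cells stimulated with CCL20 at 14 nM final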
APJ antag = antagonists of human APJ apelin receptor | P35414 | CHO-K1 APJ beta-arrestin complementation, luminescence | inhibition, % at 20 µM | 0.32% of 330,000 active;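 active = inhibition above about 40% at 20 µM, limit read from the data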;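 also: cells challenged with 10 nM apelin-13 agonist together with compound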
CXCR6 block = CXCR6 (human) receptor inhibition; CHO-K1 PathHunter CXCR6 beta-arrestin, luminescence; inhibition, % at 20 µM; 0.36% of 360,000 active; AID 602244; in the data active = inhibition above about 34%, passing the limit was not always enough;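 also: antagonist mode with CXCL16 agonist at 10 nM final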
Target sequence (O00574 whole entry, looked up): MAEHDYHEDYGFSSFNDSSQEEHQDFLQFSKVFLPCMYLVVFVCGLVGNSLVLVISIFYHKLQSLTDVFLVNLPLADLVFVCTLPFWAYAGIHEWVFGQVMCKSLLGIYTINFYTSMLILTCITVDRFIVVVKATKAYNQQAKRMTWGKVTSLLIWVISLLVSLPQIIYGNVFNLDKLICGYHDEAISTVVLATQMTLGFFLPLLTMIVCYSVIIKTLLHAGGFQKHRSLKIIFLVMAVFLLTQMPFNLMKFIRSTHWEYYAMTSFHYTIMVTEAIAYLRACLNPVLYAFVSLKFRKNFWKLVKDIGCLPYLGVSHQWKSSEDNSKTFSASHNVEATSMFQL
DAGLB inhibitor = diacylglycerol lipase beta (human) inhibition. HEK293T DAGLB membrane lysate, EnzChek fluorogenic substrate. inhibition, % at 5.17 µM. 0.059% of 340,000 active. AID 504411; in the data active = inhibition above about 34%
APJ agonist = APJ receptor agonism; 0.11% of 330,000 active; CHO-K1 APJ PathHunter beta-arrestin, luminescence; 0% DMSO wells, 100% apelin; activation, % at 20 µM; P35414;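 active = activation more than six SD over the plate average, tested at 20 µM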
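Assay system: CHO-K1 cells stably expressing ProLink-tagged human APJ and arrestin–beta-gal acceptor. Compound dosing: 20 µM single point, 1% DMSO. Times: 16-18 h seeding, 90 min dark compound exposure, 60 min detection. Detection: beta-gal luminescence. Evaluation: APJ–arrestin association signal. Controls: negative DMSO alone, positive Apelin-13 at 10 nM.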
hiPSC survival = enhancers of human iPSC single-cell survival. hiPSC single-cell survival, ATPlite luminescence; 100% = ROCK inhibitor wells, 0% = DMSO. survival enhancement, % at 20 µM. 0.044% of 360,000 active. AID 602274; in the data active = survival enhancement above about 18%;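 also: cells exposed to compounds for 16 hours before the ATP read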
CXCR6 confirm = CXCR6 antagonism confirmation, single concentration | inhibition, % at 20 µM | shares compounds with CXCR6 block | 65% of 700 active | CHO-K1 CXCR6 PathHunter beta-arrestin, luminescence;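 active = mean inhibition over four retests above 40%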;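 also: receptor stimulated with 10 nM CXCL16 agonist; beta-galactosidase fragment complementation upon beta-arrestin recruitment to receptor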
A number is an active result; n = inactive; x = not tested or not shown. A selection: hits, their analogues and other compounds. The true share with any hit is near 0.86%.

SMILES | CCR6 antagonist | APJ antag | CXCR6 block | DAGLB inhibitor | APJ agonist | hiPSC survival | CXCR6 confirm
CCCC(C)Sc1nc2c([nH]1)c(=S)n(C)c(=O)n2C (stereo not drawn) | n | x | 42 | n | x | n | n
Cc1ccc(/C(O)=C2\C(=O)C(=O)N(C)C2c2ccc(F)cc2)cc1 (stereo not drawn) | n | n | n | n | n | n | x
CCCOc1ccc(CN(CCC#N)C(=S)NC(=O)c2ccccc2)cc1 | x | n | 43.6 | n | n | n | 59.4
Cc1ccc(NC(=O)CCNS(=O)(=O)c2ccc(Br)s2)cc1 | n | n | n | n | n | n | x
C=C(C)c1cccc(C(C)(C)NC(=O)NC(c2ccccc2)c2ccc(OC)cc2)c1 (stereo not drawn) | n | n | 45 | n | n | n | n
CCN(c1ccccc1C(=O)O)S(=O)(=O)c1ccc2[nH]c(=O)[nH]c2c1 | n | n | 38.9 | n | n | n | n
CCCc1ccc(OC(=O)c2cccs2)cc1 | n | n | 50 | n | n | n | n
COc1ccc(C(=O)/C(=C\c2ccco2)N2C=CC=CC2=C(C#N)C#N)cc1 | 100 | 86 | 84 | n | n | n | 103
Cc1ccc(C(=O)COC(=O)CN2C(=O)C3C4CCC(C4)C3C2=O)cc1C (stereo not drawn) | n | n | n | n | n | n | x
CC1=C(C)CC2C(C1)C(=O)c1ccc(Br)cc1S2(=O)=O (stereo not drawn) | 84 | n | 72 | n | n | n | 41
CN1CC(=O)N2C(c3cccc([N+](=O)[O-])c3)c3[nH]c4ccccc4c3C[C@H]2C1=O (stereo partly drawn) | n | n | n | n | n | n | x
CC(NC(=O)CCC(=O)c1ccccc1)c1ccc(F)cc1 (stereo not drawn) | n | n | n | n | n | n | x
COC(=O)[C@]1(C)N[C@H](CN(C)S(=O)(=O)c2ccccc2)[C@@H]2C(=O)N(Cc3ccccc3)C(=O)[C@@H]21 | n | n | n | n | n | n | x
O=C(Cn1sc2ccccc2c1=O)Nc1ccccc1 | x | x | n | n | x | n | x
COC(=O)c1cc(NC(=O)CSc2nnc(N)s2)ccc1Cl | n | n | n | n | n | n | x
CS(=O)(=O)N(CC(=O)Nc1ccc(S(=O)(=O)N2CCCC2)cc1)c1ccccc1F | n | n | n | n | n | n | x
Cc1ccccc1CN1CCN(C(=O)CC(C)C)CC1 | n | n | n | n | n | n | x
Cc1nn2c(N)c(-c3ccccc3)cnc2c1-c1ccccc1 | n | n | n | n | n | n | x
Cc1ccc(NC(=O)c2ccc(Cl)c(N3C(=O)C=CC3=O)c2)cc1 | x | n | 94.4 | n | n | n | n
C/C(=N\Nc1nc2ccccc2[nH]1)c1ccccn1 | x | n | 41.7 | n | n | n | 70.0
CC(=O)Oc1ccccc1C(=O)NC(C)CCc1ccccc1 (stereo not drawn) | n | n | n | n | n | n | x
N/C(=N\OC(=O)c1ccccc1)c1ccncc1 | n | n | n | n | n | n | x
COc1cc2c3nnc(-c4ccc(F)cc4)c-3cn(Cc3ccc(F)cc3)c2cc1OC | n | n | n | n | n | n | x
CCOc1cc(/C=N/Nc2nc(C)cc(=O)[nH]2)ccc1O | n | n | n | n | n | n | x
O=C(CCNC(=O)c1ccco1)NCCc1ccc(Cl)cc1 | n | n | 40.3 | n | n | n | n
SMILES | CCR6 antagonist | APJ antag | CXCR6 block | DAGLB inhibitor | APJ agonist | hiPSC survival | CXCR6 confirm
CC1N(O)C(c2ccc(Cl)cc2Cl)N(O)C1(C)C (stereo not drawn) | n | n | n | n | n | n | x
CSc1ncccc1C(=O)OCC(=O)Nc1ccc(S(=O)(=O)N2CCCC2)cc1 | n | n | n | n | n | n | x
COc1ccc(C(=O)/C=C/Sc2nc3ccccc3o2)cc1 | 61.8 | n | 45.5 | n | n | n | 44.6
Cc1ccc(NC(=S)NNC(=S)Nc2cccc(C(F)(F)F)c2)cc1 | n | n | n | n | n | n | x
CC(=O)c1ccc(OCC(=O)OCC(=O)c2ccc(S(=O)(=O)N3CCCCC3)cc2)cc1 | x | x | 40 | n | x | n | n
CN1Cc2c(N3CCOCC3)nc(SCc3ccccc3)c(C#N)c2CC1(C)C | n | n | n | n | n | n | x
Cc1nn(C)c(C(=O)NC(=S)Nc2ccccc2O)c1Cl | 50 | n | 44 | n | n | n | n
Cc1ccc2c(Cl)cc(Cl)c(O)c2n1 | 97 | x | 49 | n | x | n | 70
CC1=C(CC/C(C)=N/NC(N)=S)C(C)(C)CCC1 | n | n | 46 | n | n | n | n
Nc1cccc2c1C(=O)N(C(=O)/C=C/c1ccc(F)cc1)C2=O | 61 | n | 48 | n | n | n | n
